Measurements as given in ChEMBL document CHEMBL1122046, “Quaternary heterocyclylamino beta-lactams: a generic alternative to the classical acylamino side chain” (1982).
Values after ≈ are worked out from the molar mass of the structure shown.

System: Streptococcus pyogenes
Assay: Minimum inhibitory concentration against aerobic organism Streptococcus pyogenes strain 3124
Type: functional
Details: not given
Outline: (§1)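 Agar-dilution MIC in µg/mL against aerobic bacterial strains on tryptocase soy agar, with inoculum applied as spots. Most series used 10^5 cfu per spot, and a later series used 10^4 cfu per spot. In some tables, footnoted strains were instead tested on Mueller-Hinton or nutrient agar. β-Lactamase-producing strains are flagged.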

MIC [µg/mL] | SMILES
32 (≈ 76.3 µM) | Cn1nnnc1SCC1=C(C(=O)[O-])N2C(=O)[C@@H](Nc3cc[n+](C)cc3)[C@H]2SC1 (stereo in doubt; 15b)
2 (≈ 4.77 µM) | Cn1nnnc1SCC1=C(C(=O)[O-])N2C(=O)[C@@H](Nc3cc[n+](C)cc3)[C@H]2SC1 (stereo in doubt; 15a)

Same assay, conditions: Streptococcus pyogenes; read-out: MIC

MIC [µg/mL] | SMILES
< 0.39 | C[n+]1ccc(NC(C(=O)NC2C(=O)N3C2SC(C)(C)[C@@H]3C(=O)[O-])c2ccccc2)cc1 (some centres not stated)
32 (≈ 73.8 µM) | Cc1c[n+](C)ccc1N[C@@H]1C(=O)N2C(C(=O)[O-])=C(CSc3nnnn3C)CS[C@H]12
32 (≈ 76.3 µM) | Cn1nnnc1SCC1=C(C(=O)[O-])N2C(=O)C(Nc3cccc[n+]3C)C2SC1 (configuration not stated)

System: Morganella morganii
Assay: Minimum inhibitory concentration against aerobic organism Morganella morganii strain 2833
Type: functional
Details: not given
Outline: as §1

MIC [µg/mL] | SMILES
>128 | Cn1nnnc1SCC1=C(C(=O)[O-])N2C(=O)[C@@H](Nc3cc[n+](C)cc3)[C@H]2SC1 (stereo in doubt; 15b)
4 (≈ 9.54 µM) | Cn1nnnc1SCC1=C(C(=O)[O-])N2C(=O)[C@@H](Nc3cc[n+](C)cc3)[C@H]2SC1 (stereo in doubt; 15a)

Same assay, conditions: Morganella morganii; read-out: MIC

MIC [µg/mL] | SMILES
16 (≈ 36.9 µM) | Cc1c[n+](C)ccc1N[C@@H]1C(=O)N2C(C(=O)[O-])=C(CSc3nnnn3C)CS[C@H]12
> 128 | Cn1nnnc1SCC1=C(C(=O)[O-])N2C(=O)C(Nc3cccc[n+]3C)C2SC1 (configuration not stated)

System: Enterobacter cloacae
Assay: Minimum inhibitory concentration against aerobic organism Enterobacter cloacae strain 2646
Type: functional
Details: not given
Outline: as §1

MIC [µg/mL] | SMILES
>128 | Cn1nnnc1SCC1=C(C(=O)[O-])N2C(=O)[C@@H](Nc3cc[n+](C)cc3)[C@H]2SC1 (stereo in doubt; 15b)
1 (≈ 2.38 µM) | Cn1nnnc1SCC1=C(C(=O)[O-])N2C(=O)[C@@H](Nc3cc[n+](C)cc3)[C@H]2SC1 (stereo in doubt; 15a)

Same assay, conditions: Enterobacter cloacae; read-out: MIC

MIC [µg/mL] | SMILES
> 100 | C[n+]1ccc(NC(C(=O)NC2C(=O)N3C2SC(C)(C)[C@@H]3C(=O)[O-])c2ccccc2)cc1 (some centres not stated)
16 (≈ 36.9 µM) | Cc1c[n+](C)ccc1N[C@@H]1C(=O)N2C(C(=O)[O-])=C(CSc3nnnn3C)CS[C@H]12
> 128 | Cn1nnnc1SCC1=C(C(=O)[O-])N2C(=O)C(Nc3cccc[n+]3C)C2SC1 (configuration not stated)

System: Klebsiella pneumoniae
Assay: Minimum inhibitory concentration against aerobic organism Klebsiella pneumoniae strain 2882
Type: functional
Details: not given
Outline: as §1

MIC [µg/mL] | SMILES
64 (≈ 153 µM) | Cn1nnnc1SCC1=C(C(=O)[O-])N2C(=O)[C@@H](Nc3cc[n+](C)cc3)[C@H]2SC1 (stereo in doubt; 15b)
8 (≈ 19.1 µM) | Cn1nnnc1SCC1=C(C(=O)[O-])N2C(=O)[C@@H](Nc3cc[n+](C)cc3)[C@H]2SC1 (stereo in doubt; 15a)

Same assay, conditions: Klebsiella pneumoniae; read-out: MIC

MIC [µg/mL] | SMILES
> 100 | C[n+]1ccc(NC(C(=O)NC2C(=O)N3C2SC(C)(C)[C@@H]3C(=O)[O-])c2ccccc2)cc1 (some centres not stated)
16 (≈ 36.9 µM) | Cc1c[n+](C)ccc1N[C@@H]1C(=O)N2C(C(=O)[O-])=C(CSc3nnnn3C)CS[C@H]12
128 (≈ 305 µM) | Cn1nnnc1SCC1=C(C(=O)[O-])N2C(=O)C(Nc3cccc[n+]3C)C2SC1 (configuration not stated)

System: Proteus mirabilis
Assay: Minimum inhibitory concentration against aerobic organism Proteus mirabilis strain 2830
Type: functional
Details: not given
Outline: as §1

MIC [µg/mL] | SMILES
>128 | Cn1nnnc1SCC1=C(C(=O)[O-])N2C(=O)[C@@H](Nc3cc[n+](C)cc3)[C@H]2SC1 (stereo in doubt; 15b)
8 (≈ 19.1 µM) | Cn1nnnc1SCC1=C(C(=O)[O-])N2C(=O)[C@@H](Nc3cc[n+](C)cc3)[C@H]2SC1 (stereo in doubt; 15a)

Same assay, conditions: Proteus mirabilis; read-out: MIC

MIC [µg/mL] | SMILES
16 (≈ 36.9 µM) | Cc1c[n+](C)ccc1N[C@@H]1C(=O)N2C(C(=O)[O-])=C(CSc3nnnn3C)CS[C@H]12
128 (≈ 305 µM) | Cn1nnnc1SCC1=C(C(=O)[O-])N2C(=O)C(Nc3cccc[n+]3C)C2SC1 (configuration not stated)

System: Proteus vulgaris
Assay: Minimum inhibitory concentration against aerobic organism Proteus vulgaris strain 2829
Type: functional
Details: not given
Outline: as §1

MIC [µg/mL] | SMILES
4 (≈ 9.54 µM) | Cn1nnnc1SCC1=C(C(=O)[O-])N2C(=O)[C@@H](Nc3cc[n+](C)cc3)[C@H]2SC1 (stereo in doubt; 15b)
0.25 (≈ 0.596 µM) | Cn1nnnc1SCC1=C(C(=O)[O-])N2C(=O)[C@@H](Nc3cc[n+](C)cc3)[C@H]2SC1 (stereo in doubt; 15a)

Same assay, conditions: Proteus vulgaris; read-out: MIC

MIC [µg/mL] | SMILES
1 (≈ 2.31 µM) | Cc1c[n+](C)ccc1N[C@@H]1C(=O)N2C(C(=O)[O-])=C(CSc3nnnn3C)CS[C@H]12
0.5 (≈ 1.19 µM) | Cn1nnnc1SCC1=C(C(=O)[O-])N2C(=O)C(Nc3cccc[n+]3C)C2SC1 (configuration not stated)

System: Klebsiella aerogenes
Assay: Minimum inhibitory concentration against aerobic organism Enterobacter aerogenes strain 2906
Type: functional
Details: not given
Outline: as §1

MIC [µg/mL] | SMILES
16 (≈ 38.1 µM) | Cn1nnnc1SCC1=C(C(=O)[O-])N2C(=O)[C@@H](Nc3cc[n+](C)cc3)[C@H]2SC1 (stereo in doubt; 15b)
0.5 (≈ 1.19 µM) | Cn1nnnc1SCC1=C(C(=O)[O-])N2C(=O)[C@@H](Nc3cc[n+](C)cc3)[C@H]2SC1 (stereo in doubt; 15a)

Same assay, conditions: Klebsiella aerogenes; read-out: MIC

MIC [µg/mL] | SMILES
8 (≈ 18.5 µM) | Cc1c[n+](C)ccc1N[C@@H]1C(=O)N2C(C(=O)[O-])=C(CSc3nnnn3C)CS[C@H]12
16 (≈ 38.1 µM) | Cn1nnnc1SCC1=C(C(=O)[O-])N2C(=O)C(Nc3cccc[n+]3C)C2SC1 (configuration not stated)

System: Pseudomonas aeruginosa
Assay: Minimum inhibitory concentration against aerobic organism Pseudomonas aeruginosa strain 2835
Type: functional
Details: not given
Outline: as §1

MIC [µg/mL] | SMILES
> 128 | Cn1nnnc1SCC1=C(C(=O)[O-])N2C(=O)[C@@H](Nc3cc[n+](C)cc3)[C@H]2SC1 (stereo in doubt; 15b)
> 128 | Cc1c[n+](C)ccc1N[C@@H]1C(=O)N2C(C(=O)[O-])=C(CSc3nnnn3C)CS[C@H]12
> 128 | Cn1nnnc1SCC1=C(C(=O)[O-])N2C(=O)C(Nc3cccc[n+]3C)C2SC1 (configuration not stated)

System: Shigella
Assay: Minimum inhibitory concentration against aerobic organism Shigella species strain 2880
Type: functional
Details: not given
Outline: as §1

MIC [µg/mL] | SMILES
>128 | Cn1nnnc1SCC1=C(C(=O)[O-])N2C(=O)[C@@H](Nc3cc[n+](C)cc3)[C@H]2SC1 (stereo in doubt; 15b)
1 (≈ 2.38 µM) | Cn1nnnc1SCC1=C(C(=O)[O-])N2C(=O)[C@@H](Nc3cc[n+](C)cc3)[C@H]2SC1 (stereo in doubt; 15a)

Same assay, conditions: Shigella; read-out: MIC

MIC [µg/mL] | SMILES
25 (≈ 56.8 µM) | C[n+]1ccc(NC(C(=O)NC2C(=O)N3C2SC(C)(C)[C@@H]3C(=O)[O-])c2ccccc2)cc1 (some centres not stated)
16 (≈ 36.9 µM) | Cc1c[n+](C)ccc1N[C@@H]1C(=O)N2C(C(=O)[O-])=C(CSc3nnnn3C)CS[C@H]12
32 (≈ 76.3 µM) | Cn1nnnc1SCC1=C(C(=O)[O-])N2C(=O)C(Nc3cccc[n+]3C)C2SC1 (configuration not stated)

System: not listed separately
Assay: Minimum inhibitory concentration against aerobic organism Salmonella schottmuelleri strain 2837
Type: functional
Details: not given
Outline: as §1

MIC [µg/mL] | SMILES
>128 | Cn1nnnc1SCC1=C(C(=O)[O-])N2C(=O)[C@@H](Nc3cc[n+](C)cc3)[C@H]2SC1 (stereo in doubt; 15b)
8 (≈ 19.1 µM) | Cn1nnnc1SCC1=C(C(=O)[O-])N2C(=O)[C@@H](Nc3cc[n+](C)cc3)[C@H]2SC1 (stereo in doubt; 15a)

Same assay, conditions: Salmonella; read-out: MIC

MIC [µg/mL] | SMILES
6.25 (≈ 14.2 µM) | C[n+]1ccc(NC(C(=O)NC2C(=O)N3C2SC(C)(C)[C@@H]3C(=O)[O-])c2ccccc2)cc1 (some centres not stated)
128 (≈ 295 µM) | Cc1c[n+](C)ccc1N[C@@H]1C(=O)N2C(C(=O)[O-])=C(CSc3nnnn3C)CS[C@H]12
> 128 | Cn1nnnc1SCC1=C(C(=O)[O-])N2C(=O)C(Nc3cccc[n+]3C)C2SC1 (configuration not stated)

System: Escherichia coli
Assay: MIC against aerobic organism Escherichia coli strain 2891
Type: functional
Details: not given
Outline: as §1

MIC [µg/mL] | SMILES
>128 | Cn1nnnc1SCC1=C(C(=O)[O-])N2C(=O)[C@@H](Nc3cc[n+](C)cc3)[C@H]2SC1 (stereo in doubt; 15b)
0.5 (≈ 1.19 µM) | Cn1nnnc1SCC1=C(C(=O)[O-])N2C(=O)[C@@H](Nc3cc[n+](C)cc3)[C@H]2SC1 (stereo in doubt; 15a)

Same assay, conditions: Escherichia coli; read-out: MIC

MIC [µg/mL] | SMILES
> 100 | C[n+]1ccc(NC(C(=O)NC2C(=O)N3C2SC(C)(C)[C@@H]3C(=O)[O-])c2ccccc2)cc1 (some centres not stated)
8 (≈ 18.5 µM) | Cc1c[n+](C)ccc1N[C@@H]1C(=O)N2C(C(=O)[O-])=C(CSc3nnnn3C)CS[C@H]12
64 (≈ 153 µM) | Cn1nnnc1SCC1=C(C(=O)[O-])N2C(=O)C(Nc3cccc[n+]3C)C2SC1 (configuration not stated)

System: Enterococcus faecalis
Assay: Minimum inhibitory concentration against aerobic organism Streptococcus faecalis strain 2864
Type: functional
Details: not given
Outline: as §1

MIC [µg/mL] | SMILES
> 128 | Cn1nnnc1SCC1=C(C(=O)[O-])N2C(=O)[C@@H](Nc3cc[n+](C)cc3)[C@H]2SC1 (stereo in doubt; 15b)
12.5 (≈ 28.4 µM) | C[n+]1ccc(NC(C(=O)NC2C(=O)N3C2SC(C)(C)[C@@H]3C(=O)[O-])c2ccccc2)cc1 (some centres not stated)
> 128 | Cc1c[n+](C)ccc1N[C@@H]1C(=O)N2C(C(=O)[O-])=C(CSc3nnnn3C)CS[C@H]12
> 128 | Cn1nnnc1SCC1=C(C(=O)[O-])N2C(=O)C(Nc3cccc[n+]3C)C2SC1 (configuration not stated)

System: Serratia marcescens
Assay: Minimum inhibitory concentration against aerobic organism Serratia marcescens strain 2852
Type: functional
Details: not given
Outline: as §1

MIC [µg/mL] | SMILES
64 (≈ 153 µM) | Cn1nnnc1SCC1=C(C(=O)[O-])N2C(=O)[C@@H](Nc3cc[n+](C)cc3)[C@H]2SC1 (stereo in doubt; 15b)
1 (≈ 2.38 µM) | Cn1nnnc1SCC1=C(C(=O)[O-])N2C(=O)[C@@H](Nc3cc[n+](C)cc3)[C@H]2SC1 (stereo in doubt; 15a)

Same assay, conditions: Serratia marcescens; read-out: MIC

MIC [µg/mL] | SMILES
> 128 | Cc1c[n+](C)ccc1N[C@@H]1C(=O)N2C(C(=O)[O-])=C(CSc3nnnn3C)CS[C@H]12
> 128 | Cn1nnnc1SCC1=C(C(=O)[O-])N2C(=O)C(Nc3cccc[n+]3C)C2SC1 (configuration not stated)

System: Staphylococcus aureus
Assay: Minimum inhibitory concentration against aerobic organism Staphylococcus aureus strain 2868
Type: functional
Details: not given
Outline: as §1

MIC [µg/mL] | SMILES
64 (≈ 153 µM) | Cn1nnnc1SCC1=C(C(=O)[O-])N2C(=O)[C@@H](Nc3cc[n+](C)cc3)[C@H]2SC1 (stereo in doubt; 15a)

Same assay, conditions: Staphylococcus aureus; read-out: MIC

MIC [µg/mL] | SMILES
> 128 | Cn1nnnc1SCC1=C(C(=O)[O-])N2C(=O)[C@@H](Nc3cc[n+](C)cc3)[C@H]2SC1 (stereo in doubt; 15b)
3.12 (≈ 7.08 µM) | C[n+]1ccc(NC(C(=O)NC2C(=O)N3C2SC(C)(C)[C@@H]3C(=O)[O-])c2ccccc2)cc1 (some centres not stated)
> 128 | Cc1c[n+](C)ccc1N[C@@H]1C(=O)N2C(C(=O)[O-])=C(CSc3nnnn3C)CS[C@H]12
> 128 | Cn1nnnc1SCC1=C(C(=O)[O-])N2C(=O)C(Nc3cccc[n+]3C)C2SC1 (configuration not stated)
